Columns and labels:
[1] = folding enthalpy; higher = less favourable; fluorescence melt of hairpins on a sequencing array, two-state fit; settings: sodium 0.088 M
In short: (§1)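 Cy3 fluorescence of library hairpins on a sequenced MiSeq flow cell, with annealed Cy3 and quencher oligos, was imaged in 50 mM Na-HEPES pH 8.0, 25 mM NaCl in 2.5 °C steps up to 60 °C. Signals were normalised to pre-quench Cy3 and to control variants. Melting temperature and folding enthalpy came from bootstrapped two-state fits, inverse-variance combined over four replicates. Fitted temperatures were raised by 9.35 °C to match UV melts.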

[2] = melting temperature; fluorescence melt of hairpins on a sequencing array, two-state fit, raised by 9.35 °C to match UV melts; settings: sodium 0.088 M
In short: as §1

Sequence	folding enthalpy [1] [kcal/mol]	Tm [2] [°C]
GATCGGATTCCGATC ((((((...))))))	-44.6	54.6
GCCCTCGAAAGAGTGGGC ((((((....)))..)))	-25.6	52.7
GCGCCGCGAAAGCCTCGC (((..((....))..)))	-19.3	44.4
GGAGTACGAAAGTATTCC (((.(((....))).)))	-33.1	49.2
GCAGTGCGAAAGCTGTGC (((..((....))..)))	-19.4	50.2
GATCCGATGGCGGATC ((((((....))))))	-42.8	56.6
GCTCCGCGAAAGCTAAGC (((..((....))..)))	-9.02	30.7
GATCAAGCCCTTGATC ((((((....))))))	-49.1	49.4
GGGTATGGAAACATATCC ((.((((....)))).))	-39.3	44.2
GCGTTCATACGC ((((....))))	-21.7	54.7
GTTGGTGGAAACACCAAC (((((((....)))))))	-46.1	66.2
GATCGAACGTTCGATC ((((((....))))))	-49.3	56.7
GTATGGGGAAACCCGTAC (((.(((....))).)))	-34.5	49.1
GCGTGGGGAAACTCACGC (((((.(....).)))))	-42.9	61.4
GATCTAACCGTAGATC ((((((....))))))	-25.1	38
GGGTATCGAAAGATGCCC (((.(((....))).)))	-58.7	58.2
GTTGTCGGAAACGATAGC (.(.(((....))).).)	-17.1	32.4
GACATAGGAAACTATGCC (.(((((....))))).)	-18.6	34.3
GGGAGTCGAAAGACGCCC (((.(((....))).)))	-30	64.3
GTTATTCGAAAGAAGAAC (((.(((....))).)))	-28.3	42.7
GTCACCGGAAACGACGAC (((..((....))..)))	-24.7	31.1
GTGACTGGAAACAGTTGC (..((((....))))..)	-22.9	39.3
GCGACGCCTCGC ((((....))))	-16.9	50.1
GCCTATCGAAAGATGGGC (((.(((....))).)))	-34.6	60.1

Sequence	folding enthalpy [1] [kcal/mol]	Tm [2] [°C]
GATCCTACCAAGGATC ((((((....))))))	-38.1	53.2
GGCGACGAAAGTCGGGCC ((((((....)))..)))	-11	53.3
GATCATTACTATGATC ((((((....))))))	-41.7	48.6
GATCTAGGGGTAGATC ((((((....))))))	-30.2	36.4
GCTAGGCGAAAGCGTAGC ((((.((....)).))))	-33	62.8
GCCTTTGGAAACAAGGGC (((.(((....))).)))	-40.2	48.9
GATCGGAATTCCGATC ((((((....))))))	-51	56.6
GCGACTACTCGC ((((....))))	-23.2	46.6
GCAAGTACGAAAGTATGC (((..(((....))))))	-19	33.4
GCGATAGCTCGC ((((....))))	-9.76	65.8
GATCCGATTGCGGATC ((((((....))))))	-38.4	56.1
GTGAATGGAAACATTTAC ((.((((....)))).))	-32.9	36.5
GAGCACGAAAGTGAGCTC ((((((....)))..)))	-25.4	49.6
GCCCGCGAAAGCGAGGGC ((((((....)))..)))	-28	68.7
GTGTGCGAAAGCAGCAC ((((((....))).)))	-20.1	52.5
GCCGGCGAAAGCCACGGC ((((((....)))..)))	-21.5	63.4
GTGAGGAAACTCAC (((((....)))))	-24.5	51.9
GCTAACGAAAGTTGGAGC ((((((....)))..)))	-19.9	33.1
CGCGGAAAATCCGCG ((((((...))))))	-42.4	62.3
GCGGTGTCGAAAGACCGC (((..(((....))))))	-30.4	58.9
GTAGACTCGAAAGAGTAC (((..(((....))))))	-13.9	31.2
GACAGCGGAAACGCTACC (..((((....))))..)	-11.1	24.2
GACAACGAAAGTTGCGTC ((((((....)))..)))	-12.1	40.6
CGGACACGGAAACGTCCG (((..(((....))))))	-26	47.6

Sequence	folding enthalpy [1] [kcal/mol]	Tm [2] [°C]
GGCTGACGAAAGTCCGCC (((.(((....))).)))	-36.6	58.6
GATTTGCGAAAGCATATC (((.(((....))).)))	-22.9	43.1
GATCGATCCGTCGATC ((((((....))))))	-44.8	53.6
GTTTCGGGAAACCGAAGC (.(((((....))))).)	-23.4	47.3
GTACGCTCGAAAGAGTAC (((..(((....))))))	-21.8	34.1
GATCTACTGTTAGATC ((((((....))))))	-32.4	40.9
GGGCGAGGAAACTCGCTC (.(((((....))))).)	-15.8	58.1
GATCCTTAGAGGATC ((((((...))))))	-28.3	50
GCAGAGCGAAAGCCCCGC ((.(.((....)).).))	-10.1	36.9
GAGGATGGAAACGTCTTC ((.((.(....).)).))	-13.1	32.9
GCGGGGGGCCGC ((((....))))	-13.5	60.7
GCGTGAACACGC ((((....))))	-20.9	68
GATCTCGACGAGATC ((((((...))))))	-38.9	57.4
GTCGATCGAAAGATGGAC (((.(((....))).)))	-28.3	48.6
GACGTCCGAAAGGATGTC (((.(((....))).)))	-42.9	60.1
AGGGGGAAACCCCT (((((....)))))	-17.5	53.5
GACCCCGAAAGGGTTGTC ((((((....)))..)))	-14.4	43.4
GTTGGCGAAAGCCAAAC ((((((....))).)))	-11.6	56.2
GGGGTCACGAAAGTGCCC (((..(((....))))))	-21.4	58.8
GATCTAAGGATAGATC ((((((....))))))	-21.9	34
GCACTGGGAAACTGGTGC ((((..(....)..))))	-33	48.8
GCAAGCACGAAAGTGTGC (((..(((....))))))	-16	40.4
